Reference: the RNAGym collection of RNA variant scans (doi:10.1126/science.aae0568)
Variants at the floor of the assay were thinned out.

B1: tRNA (parent)
chain: GUUCCGUUGGCGUAAUGGUAACGCGUCUCCCUCCUAAGGAGAAGACUGCGGGUUCGAGUCCCGUACGGAACG

Variants of: B1
Test: yeast fitness relative to wild type (ratio to wild type); higher = fitter; tRNA-Arg(CCU), competitive growth, 37 C, YPD
Procedure, shortened: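 Gene amplicons from the start population and from each of six end populations were read by 100-nucleotide paired-end sequencing. Those end populations came from pooled Saccharomyces cerevisiae strains carrying tRNA-Arg(CCU) gene variants at the native locus, competed in YPD at 37°C for 24 hours. Fitness relative to wild type was worked out from changes in genotype frequencies. Genotypes needed ≥ 100 starting reads, and estimates < 0.5 were set to 0.5.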

Variant | yeast fitness
U2C G50A G68C | 0.556
U2C U16G A70G | 1.06
U2C U8C A21U C29U G39A G51C C60U C66G | ≤ 0.5
U2C U8A A36U | ≤ 0.5
U2C G9C U13C G68C | ≤ 0.5
U2C U35A C55A | ≤ 0.5
U2C G63C | 0.747
U2C U19C A57C | 0.642
U2C G23C C31G C33U A42G G50U G52C G58C | ≤ 0.5
U2C C29U C34U A57C U64C | ≤ 0.5
U2C C46U G50A | 0.737
U2C U8A G17C G38A | ≤ 0.5
U2C U16G G56C | ≤ 0.5
U2C C30U A36C A45U G50C | ≤ 0.5
U2C C24G C34U C49A | ≤ 0.5
U2C U26C C27G U28A A43U | ≤ 0.5
U2C U32A A65C | ≤ 0.5
U2C U16G C66A | ≤ 0.5
U2G A14C C33A C46G | ≤ 0.5
U2G A14U A20G C33G A70C | ≤ 0.5
U2C G18A C24A U28A U32C A57C G67U | ≤ 0.5
U2C U13C G44C G58A | 0.59
U2G A14U A20G C33G G67U A69C | ≤ 0.5
U2C C46G | 0.98

Variant | yeast fitness
U2C C61G U64C | ≤ 0.5
U2G A20G C22A A40C C46G G48A C49U G63A | ≤ 0.5
U2C G63C G68C | 0.572
U2G A14C A42C C49U A65G A70U | 0.533
U2C G52A | 0.75
U2C C22G U53C | 0.504
U2G A14G A15U G25C C49U | ≤ 0.5
U2G A15G G17A G52C C66A | ≤ 0.5
U2C U8G C31G A42C G56A C61G | 0.507
U2C C61A | 0.783
U2C C61G | 0.553
U2C U35G A40C C62G C66G | ≤ 0.5
U2C U7A G68A | ≤ 0.5
U2C G12C A14G C29U | ≤ 0.5
U2C G12A A36U | ≤ 0.5
U2C G63C C66U | ≤ 0.5
U2C G25A A69U | 0.711
U2C U16C C27G | 0.669
U2G A20C C33A | ≤ 0.5
U2C U19A C30U G38C | 0.54
U2C U13C G41A | 0.602
U2C C30U | 0.967
U2C C30A | 0.89
U2C U7C G23A | 0.592

Variant | yeast fitness
U2C C27A C31G | 0.557
U2C C24G C46U A70U | 0.537
U2C U13C C22G C24U C61A | ≤ 0.5
U2C G67A | 0.911
U2C C46U C66U | 0.779
U2C G23A C31G G58A | ≤ 0.5
U2C U35C U47C | 0.788
U2C U8G U32G U35A C55U G58A | ≤ 0.5
U2G A15C A36C | 0.649
U2C C27A G41A C49A U53C U54C | ≤ 0.5
U2C C29A A43G | 0.603
U2C G23C | 0.651
U2C C55A G56C G67C | ≤ 0.5
U2C G68C | 0.963
U2C G68A | 0.762
U2C G9C C24U U26G | ≤ 0.5
U2C G10C C31U A43G | 0.525
U2C G23C C33A G50C G58C A70G | ≤ 0.5
U2G A14C A69C | ≤ 0.5
U2C C24G | 0.946
U2C U32A C61A A65G | ≤ 0.5
U2C C49G C55U | 0.573
U2C G12C C49U A65G | ≤ 0.5
U2C G12A A15G C66U | 0.577

Variant | yeast fitness
U2C C31G G58A C61G U64G A69C | ≤ 0.5
U2C G18C G25C A40C G51A G56A C66G | ≤ 0.5
U2C G18C C55G C61G | 0.541
U2C U32G C34U A57G | ≤ 0.5
U2C U19C A37G C49A A69C | ≤ 0.5
U2C U35C A69C | ≤ 0.5
U2C G6A A20U C30U A36U C62U | ≤ 0.5
U2C G18C | 0.723
U2C G18A | 0.806
U2C U3C C34U A40U C55U A65G | ≤ 0.5
U2C G18A C24U A42G G68A | ≤ 0.5
U2G A15C A36C A69U A70G | ≤ 0.5
U2G A20C G44A A45G | 0.712
U2G A20U C34A C55G C66A | ≤ 0.5
U2C U54C | 0.873
U2C U54G | 0.657
U2C C27G C31G A69U | ≤ 0.5
U2C U47C A70U | 0.808
U2C G6A G23A C27U A45C U47C C60A | ≤ 0.5
U2G A15C C24U C55U A65G | ≤ 0.5
U2C U28A G56A | ≤ 0.5
U2G A14G C29G A37U | ≤ 0.5
U2C C30U A37C G38C U54A | ≤ 0.5
U2C C34G A45C A57C | ≤ 0.5

Variant | yeast fitness
U2C G56A | 1.02
U2C U28C C55A | ≤ 0.5
U2C G51A C62G C66U | ≤ 0.5
U2C U13C C22G U26A C31U A42C G50C | ≤ 0.5
U2C C31G U35A G63A | ≤ 0.5
U2C U3A U19G G44C | 0.591
U2C C27A A65G | 0.632
U2G A21C C22U | 0.575
U2G A21C C22G | 0.541
U2C G10A C30U | 0.629
U2C C22U G48A G63C | 0.701
U2C C31A | 0.879
U2C C31G | 1.04
U2C C31U | 0.892
U2C U8G C11U C24U A37U C66A | ≤ 0.5
U2G A15G G17A G52C A65G | 0.558
U2C C24G A36G A42U A45U | ≤ 0.5
U2C G38A C55A | ≤ 0.5
U2C G50A | 0.878
U2G A14C C27U U35A A57G C66U | ≤ 0.5
U2C G10A C49A A65U | ≤ 0.5
U2G A15C G50A | ≤ 0.5
U2G A21G A65G | 0.663
U2C C30U C33U G63C | ≤ 0.5

Variant | yeast fitness
U2C G48A C60A A70G | ≤ 0.5
U2G A20G C22A A40C C46G G48A C49U | ≤ 0.5
U2C U13C C22G U26A | ≤ 0.5
U2G A15C A43G | ≤ 0.5
U2C U16A | 0.971
U2C C22A C29A C55U C61A | ≤ 0.5
U2C U26A | 0.918
U2G A14G C62G A70U | ≤ 0.5
U2C U53G | 0.598
U2C C29A U53C C62A G67A | ≤ 0.5
U2C G50C G51A C55U | 0.582
U2C U59C | 0.996
U2C C22G A37C A45U G67A | ≤ 0.5
U2C G18A C24A U28A U32C | ≤ 0.5
U2G A14C A57U A69U | ≤ 0.5
U2C C29U C31G U35A | ≤ 0.5
U2C G12C C34A A40C | ≤ 0.5
U2C G12A A15G C62U | ≤ 0.5
U2C C27A A69C | ≤ 0.5
U2C C24G A42U | ≤ 0.5
U2C C29U G38C A43U U53G G63C | ≤ 0.5
U2C C24U C31U C46A U59A C61A | ≤ 0.5
U2C U35A U47A C49U C55U C66U | ≤ 0.5
U2C C62A | 0.677

Variant | yeast fitness
U2C C62U | 0.882
U2C C24G C49U | ≤ 0.5
U2C G23C C29A C49G A57U | ≤ 0.5
U2C U16A A70C | 0.676
U2C G50A G51A | 0.511
U2C C34G | 0.62
U2C U13G G67U | ≤ 0.5
U2C U3A U26C U53C | ≤ 0.5
U2G A15C C49U | 0.563
U2C G9A U16C | 0.602
U2C U13A C27G C33A G48A G51C | ≤ 0.5
U2G A15C C24U | 0.591
U2C G6A C11U | 0.587
U2C U19G C60A | 0.528
U2C G10C G51A C60U G67A | ≤ 0.5
U2C C29U C62U A70U | ≤ 0.5
U2C U3C C34U C62G G63A | ≤ 0.5
U2C C34U C46A | ≤ 0.5
U2C C22G A36G | 0.651
U2C G18C C30U A57C U64C | ≤ 0.5
U2C U26C A36G | ≤ 0.5
U2C G9A C24G C30U C62U | ≤ 0.5
U2C U26G A65G | 0.712
